This note sets out measurements from ChEMBL document CHEMBL3525913, “Metabolism-dependent inhibition of CYP3A4 by lapatinib: evidence for formation of a metabolic intermediate complex with a nitroso/oxime metabolite formed via a nitrone intermediate” (Drug Metab Dispos, 2013).

Structures are written as SMILES.

In data set [1] the test system is Liver microsome. Kind of data set: Drug level in human liver microsomes treated with lapatinib at 50 uM by LC/MS/MS analysis. Type of data set: ADME. In outline: (§1)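 Lapatinib 50 μM (added in DMSO) incubated 30 min at 37°C in 100 mM potassium phosphate pH 7.4 with HLM 1 mg/mL or recombinant CYP3A4+b5 / CYP3A5+b5 100 pmol/mL. Reaction started with NADPH 1 mM. Protein re-isolated by ultracentrifugation (100,000 x g, 4°C, 60 min), washed (KCl/EDTA), resuspended in phosphate buffer, ±2 mM ferricyanide 10 min 37°C, quenched with acetonitrile, then high-resolution LC/MS profiling.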

In data set [2] the target is Cytochrome P450 3A4 (Homo sapiens, UniProt P08684). Nature of the data set: Activity of recombinant CYP3A4 (unknown origin) assessed as compound formation treated with lapatinib at 50 uM by LC/MS/MS analysis. Particulars: recombinant enzyme. It counts as ADME. In outline: as §1
Sequence of Cytochrome P450 3A4 (P08684 whole entry): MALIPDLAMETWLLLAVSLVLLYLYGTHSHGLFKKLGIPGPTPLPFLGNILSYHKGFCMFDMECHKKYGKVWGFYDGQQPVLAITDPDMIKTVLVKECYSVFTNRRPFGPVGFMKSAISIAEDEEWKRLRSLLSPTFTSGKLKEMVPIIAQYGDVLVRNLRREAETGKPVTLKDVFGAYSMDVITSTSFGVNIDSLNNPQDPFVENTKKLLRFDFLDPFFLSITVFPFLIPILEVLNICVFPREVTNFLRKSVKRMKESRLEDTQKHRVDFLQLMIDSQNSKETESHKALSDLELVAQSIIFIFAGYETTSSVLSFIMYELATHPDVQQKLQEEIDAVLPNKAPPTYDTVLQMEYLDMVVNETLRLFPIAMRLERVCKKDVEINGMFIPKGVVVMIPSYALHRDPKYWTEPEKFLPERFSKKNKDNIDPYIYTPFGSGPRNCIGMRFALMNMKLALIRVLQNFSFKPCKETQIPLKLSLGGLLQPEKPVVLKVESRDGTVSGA
A short description of data set [3]: Retention time of the compound by LC/MS/MS analysis relative to lapatinib. It counts as physicochemical. In outline: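 Phenyl UPLC column (1.7 μm, 2.1 x 100 mm), 0.1% formic acid in water/acetonitrile, 0.4 mL/min. Gradient: 10% organic for 1 min, to 90% over 13 min, held 0.5 min. Detection by accurate-mass MS. Retention times expressed relative to lapatinib.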

Data set [4] concerns the target Cytochrome P450 3A5 (Homo sapiens, UniProt P20815). Kind of data set: Activity of recombinant CYP3A5 (unknown origin) assessed as compound formation treated with lapatinib at 50 uM by LC/MS/MS analysis. It counts as ADME. The note with it: recombinant enzyme. In outline: as §1

Sequence of Cytochrome P450 3A5 (P20815 whole entry): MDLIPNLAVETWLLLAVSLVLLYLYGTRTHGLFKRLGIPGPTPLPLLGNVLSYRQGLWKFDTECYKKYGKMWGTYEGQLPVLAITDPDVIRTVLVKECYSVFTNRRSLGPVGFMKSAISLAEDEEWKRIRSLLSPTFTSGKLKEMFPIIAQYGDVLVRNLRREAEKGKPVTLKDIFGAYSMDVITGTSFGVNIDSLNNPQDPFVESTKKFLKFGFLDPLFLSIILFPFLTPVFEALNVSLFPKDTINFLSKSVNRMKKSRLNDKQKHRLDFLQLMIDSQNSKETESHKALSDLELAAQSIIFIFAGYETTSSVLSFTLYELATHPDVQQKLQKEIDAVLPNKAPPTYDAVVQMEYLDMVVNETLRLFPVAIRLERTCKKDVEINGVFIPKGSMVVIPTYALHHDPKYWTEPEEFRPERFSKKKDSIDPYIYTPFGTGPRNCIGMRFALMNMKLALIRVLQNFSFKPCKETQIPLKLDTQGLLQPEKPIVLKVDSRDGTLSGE

As for `CS(=O)(=O)CCNCc1ccc(-c2ccc3ncnc(Nc4ccc(O)c(Cl)c4)c3c2)o1`, the Drug metabolism entry in data set [1], in data set [2] and in data set [4] was “metabolite_detected” in each case. In data set [3], the Ratio was 0.5.

Take `CS(=O)(=O)CCN(O)Cc1ccc(-c2ccc3ncnc(Nc4ccc(OCc5cccc(F)c5)c(Cl)c4)c3c2)o1`: the Drug metabolism entry in data set [1], in data set [2] and in data set [4] was “metabolite_detected” throughout. For the same compound, in data set [3], the Ratio amounted to 1.14.

As to `O/N=C/c1ccc(-c2ccc3ncnc(Nc4ccc(OCc5cccc(F)c5)c(Cl)c4)c3c2)o1`, the Drug metabolism entry in data set [1], in data set [2] and in data set [4] was “metabolite_detected” throughout. For the same compound, the Ratio in data set [3] worked out at 1.18.

Take `NCc1ccc(-c2ccc3ncnc(Nc4ccc(OCc5cccc(F)c5)c(Cl)c4)c3c2)o1`: the Drug metabolism entry in data set [1], in data set [2] and in data set [4] was “metabolite_detected” in each case. In data set [3], the Ratio is 0.97.
